Source: PubChem (several laboratories)
cardiac RTF act = cardiac RTF calcium sensitization; IANBD-labeled TnC RTF fluorescence at EC20 calcium; 0% EC20 calcium, 100% full calcium; activation, % at 7.2 µM; actives 0.24% (n = 340,000); AID 493008;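 active = activation above the mean over all tested compounds plus 3 SD, cut at about 30% in these data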;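 note: rise in fluorescence read as greater calcium sensitivity of cardiac thin filaments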
CRFR2-BP ag = agonists of human CRF-binding protein/CRF-R2 receptor complex. HEK293 CRF-R2/CRF-BP, calcium dye fluorescence (FLIPR); percent of saturating CRF peptide response. activation, % at 13.2 µM. actives 0.46% (n = 350,000);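 active = activation of at least 50%, plus an integration ratio under a set limit after plate pattern correction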;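 note: plate controls were neutral control wells without compound for no effect and CRF at EC100 for full effect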
DDE Tn6 FP inh = inhibitors of Tn6 peptide binding to human fibrin DD(E); P02675; Fibrin DD(E) TRITC-Tn6 fluorescence polarization displacement; inhibition, % at 8.3 µM; actives 0.21% (n = 370,000); AID 720509;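 active = inhibition above a per-campaign cutoff: mean of compounds within control limits plus 3 SD, cut at about 15% in these data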;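 note: 0% = median of all compound wells on the plate and 100% = blocking peptide control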
Target sequence (P02675 whole entry, looked up): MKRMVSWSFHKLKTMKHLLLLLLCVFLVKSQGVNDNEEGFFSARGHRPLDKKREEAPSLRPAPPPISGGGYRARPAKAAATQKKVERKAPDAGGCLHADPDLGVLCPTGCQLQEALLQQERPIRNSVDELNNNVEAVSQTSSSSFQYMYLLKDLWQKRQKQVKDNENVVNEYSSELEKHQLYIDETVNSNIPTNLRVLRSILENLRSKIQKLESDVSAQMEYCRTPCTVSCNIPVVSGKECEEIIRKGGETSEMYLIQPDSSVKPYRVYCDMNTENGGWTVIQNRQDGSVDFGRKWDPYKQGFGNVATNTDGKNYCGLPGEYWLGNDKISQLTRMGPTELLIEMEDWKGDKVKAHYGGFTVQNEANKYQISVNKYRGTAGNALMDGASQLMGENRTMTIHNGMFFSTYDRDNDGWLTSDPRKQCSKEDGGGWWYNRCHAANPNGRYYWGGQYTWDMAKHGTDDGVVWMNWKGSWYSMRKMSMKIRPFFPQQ
CRFBP-R2 block = blocks CRF-induced signaling of the CRF-BP/CRF-R2 complex. inhibition, % at 11.8 µM. HEK293 CRF-R2/CRF-BP, CRF-induced calcium fluorescence. actives 0.59% (n = 350,000);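 active = inhibition of the ligand-induced calcium signal above about 50% at the single tested concentration, limit read from the data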
Cardiac RTF inh = cardiac RTF calcium desensitization; IANBD-labeled cardiac RTF, Ca2+ fluorescence; inhibition, % at 7.15 µM; actives 0.12% (n = 340,000); P19429+P45379;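 active = inhibition above the mean inhibition of all tested compounds plus 3 SD, cut at about 17% in these data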;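 note: assay run at fixed EC70 calcium of 1.6 mM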
DDE Tn7 FP inh = DD(E)-Tn7 binding inhibition, primary FP screen. FP displacement of FITC-Tn7 peptide from fibrin DD(E); 0% = median of compound wells per plate. inhibition, % at 8.3 µM. P02675. AID 720508. actives 0.13% (n = 370,000);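 active = inhibition above the mean of compounds falling within the control limits plus 3 SD of them, cut at about 14% in these data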;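 note: 0% = plate median of compound wells and 100% = 10 µM Aha-Tn7 peptide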
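Assay system: human fibrin DD(E). Input: DD(E) 2 µM final. Medium: Tris buffer with calcium and detergent, pH 7.8. Compound dosing: single point at 8.3 µM. Timing: 10 min plus 3 h, room temperature. Technique: fluorescence polarization of the labelled Tn7 tracer. Read-out: percent inhibition. Replicates: singlicate testing.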
The depositor's hits bear a star. Shown are actives, neighbours in structure and some others; about 1.4% of the full set was active somewhere.

What do the screens show for `Cc1occc1C(=O)NNC(=O)COc1ccc(Br)cc1Br`?
cardiac RTF act: 4; CRFR2-BP ag: -2; DDE Tn6 FP inh: 2; CRFBP-R2 block: -15; Cardiac RTF inh: 13; DDE Tn7 FP inh: -2

What do the screens show for `CN(Cc1ccncn1)C(=O)C1CCC(=O)N(Cc2cccc(C(F)(F)F)c2)C1` (stereo not given)?
cardiac RTF act: -2; CRFR2-BP ag: -3; DDE Tn6 FP inh: 2; CRFBP-R2 block: 19; Cardiac RTF inh: -2; DDE Tn7 FP inh: -3

How did O=C(NCCCCCCNC(=O)N1CCCCCC1)N1CCCCCC1 do in these assays?
cardiac RTF act: 10; CRFR2-BP ag: -3; DDE Tn6 FP inh: 4; CRFBP-R2 block: 76*; Cardiac RTF inh: -12; DDE Tn7 FP inh: -9

What do the screens show for `Cc1ccc2c(CC(=O)NCC(=O)Nc3c(C)cccc3C)coc2c1`?
cardiac RTF act: -4; CRFR2-BP ag: 0; DDE Tn6 FP inh: 0; CRFBP-R2 block: 50*; Cardiac RTF inh: -1; DDE Tn7 FP inh: 8

Results for COc1ccc(Cl)cc1C(=O)NNC(=S)NC(=O)c1cc(-c2ccc(Cl)cc2)nc2ccccc12 ?
cardiac RTF act: -5; CRFR2-BP ag: 25; DDE Tn6 FP inh: -11; CRFBP-R2 block: -21; Cardiac RTF inh: 5; DDE Tn7 FP inh: -5

How did COc1ccccc1-c1c(C)nn2c(N3CCN(c4ccccc4OC)CC3)cc(C)nc12 do in these assays?
cardiac RTF act: -3; CRFR2-BP ag: -2; DDE Tn6 FP inh: 2; CRFBP-R2 block: 68*; Cardiac RTF inh: 2; DDE Tn7 FP inh: -2

What do the screens show for `COc1ccc(-c2cc(C(F)(F)F)c3c(n2)sc2c(O)cc(=O)[nH]c23)c(OC)c1`?
cardiac RTF act: 38*; CRFR2-BP ag: 80*; DDE Tn6 FP inh: -2; CRFBP-R2 block: -126; Cardiac RTF inh: -70; DDE Tn7 FP inh: -2

What do the screens show for `O=C(CC(NC(=O)OCc1ccccc1)C(=O)OCc1ccccc1)OCc1ccccc1` (stereo not given)?
cardiac RTF act: 4; CRFR2-BP ag: 6; DDE Tn6 FP inh: -5; CRFBP-R2 block: 88*; Cardiac RTF inh: -7; DDE Tn7 FP inh: 6

Results for CCCS(=O)(=O)n1nc(-c2ccc(OC)cc2)cc1N ?
cardiac RTF act: 0; CRFR2-BP ag: 0; DDE Tn6 FP inh: 3; CRFBP-R2 block: -2; Cardiac RTF inh: -6; DDE Tn7 FP inh: -2

What do the screens show for `COc1ccc(NC(=O)CSc2ccc3c4c(cccc24)C(=O)c2ccccc2-3)cc1`?
cardiac RTF act: 27; CRFR2-BP ag: 104*; DDE Tn6 FP inh: 0; CRFBP-R2 block: -112; Cardiac RTF inh: -18; DDE Tn7 FP inh: -1

What do the screens show for `COC(C(=O)Nc1ccc(S(=O)(=O)Nc2ccc(F)cc2)cc1)c1ccccc1` (stereo not given)?
cardiac RTF act: 4; CRFR2-BP ag: 12; DDE Tn6 FP inh: 4; CRFBP-R2 block: -36; Cardiac RTF inh: -22; DDE Tn7 FP inh: -5

What do the screens show for `CCOC(=O)c1sc(=NC(=O)c2ccc(Cl)s2)n(C)c1C`?
cardiac RTF act: -1; CRFR2-BP ag: -1; DDE Tn6 FP inh: 1; CRFBP-R2 block: 114*; Cardiac RTF inh: -3; DDE Tn7 FP inh: 3

What do the screens show for `COc1ccc(-c2nnc(-c3cc4ccccc4oc3=O)o2)cc1`?
cardiac RTF act: 5; CRFR2-BP ag: -1; DDE Tn6 FP inh: -6; CRFBP-R2 block: 26; Cardiac RTF inh: -1; DDE Tn7 FP inh: 1

What do the screens show for `COCCNc1nc2c(S(=O)(=O)c3cc(C)ccc3C)nnn2c2ccccc12`?
cardiac RTF act: -1; CRFR2-BP ag: 0; DDE Tn6 FP inh: -1; CRFBP-R2 block: 50*; Cardiac RTF inh: 4; DDE Tn7 FP inh: 1

How did C[C@@H](NC(=O)c1ncn2c1c(=O)[nH]c1ccc(Br)cc12)c1ccccc1 do in these assays?
CRFR2-BP ag: -1; DDE Tn6 FP inh: 1; CRFBP-R2 block: 2; DDE Tn7 FP inh: 3

What do the screens show for `CCNC(=O)C1(C)CCCN(Cc2ccc(Oc3ccccc3)cc2)C1` (stereo not given)?
DDE Tn6 FP inh: -1; DDE Tn7 FP inh: -1

Results for CCc1ccc(-c2cc(C)no2)cc1S(=O)(=O)Nc1ccccn1 ?
cardiac RTF act: -4; CRFR2-BP ag: -1; DDE Tn6 FP inh: 0; CRFBP-R2 block: 18; Cardiac RTF inh: 5; DDE Tn7 FP inh: 5

How did COC(=O)c1c(C)[nH]c(O)c1C=Nc1ccc(C(C)C)cc1 do in these assays?
cardiac RTF act: 11; CRFR2-BP ag: 126*; DDE Tn6 FP inh: 0; CRFBP-R2 block: -141; Cardiac RTF inh: -26; DDE Tn7 FP inh: -13

Results for CC1CCCC(C)N1C(=O)COC(=O)Cc1c[nH]c2ccccc12 (stereo not given) ?
cardiac RTF act: -4; CRFR2-BP ag: 2; DDE Tn6 FP inh: 2; CRFBP-R2 block: -9; Cardiac RTF inh: -9; DDE Tn7 FP inh: 1

Results for CC(NC(=O)CSc1nc(=O)cc(N)n1CCc1ccccc1)c1ccccc1 (stereo not given) ?
cardiac RTF act: 6; CRFR2-BP ag: -1; DDE Tn6 FP inh: 5; CRFBP-R2 block: -9; Cardiac RTF inh: 7; DDE Tn7 FP inh: 1

What do the screens show for `CCOc1ccc(C(=O)NNC(=O)CCNC(=O)c2ccco2)cc1OC`?
cardiac RTF act: -3; CRFR2-BP ag: 0; DDE Tn6 FP inh: -7; CRFBP-R2 block: 97*; Cardiac RTF inh: -10; DDE Tn7 FP inh: -1

Results for Cn1cnc(CCNC(=O)C[C@H]2CC[C@@H]3[C@H](COC[C@H](O)CN3C(=O)C3CCCC3)O2)c1 ?
DDE Tn6 FP inh: 3; DDE Tn7 FP inh: 3

How did CCCCC(=O)NC(=S)NNC(=O)c1ccc(OC)cc1 do in these assays?
cardiac RTF act: 3; CRFR2-BP ag: 85*; DDE Tn6 FP inh: 5; CRFBP-R2 block: 31; Cardiac RTF inh: -16; DDE Tn7 FP inh: -5

How did CC(=O)Nc1ccccc1-c1ccc(C)o1 do in these assays?
cardiac RTF act: 3; CRFR2-BP ag: -1; DDE Tn6 FP inh: 6; CRFBP-R2 block: -20; Cardiac RTF inh: -5; DDE Tn7 FP inh: -3

What do the screens show for `O=C(N/N=C/c1ccccn1)c1ccncc1`?
cardiac RTF act: 1; CRFR2-BP ag: -1; DDE Tn6 FP inh: -5; CRFBP-R2 block: -4; Cardiac RTF inh: -2; DDE Tn7 FP inh: 12

Results for COC(=O)c1scc(C)c1NC(=O)c1ccccc1F ?
cardiac RTF act: 2; CRFR2-BP ag: 204*; DDE Tn6 FP inh: 5; CRFBP-R2 block: -179; Cardiac RTF inh: -5; DDE Tn7 FP inh: -3

How did COc1ccc(C=NNc2ccc([N+](=O)[O-])cc2S(=O)(=O)Nc2ccccc2C(=O)O)cc1OC do in these assays?
cardiac RTF act: 2; CRFR2-BP ag: 1; DDE Tn6 FP inh: 1; CRFBP-R2 block: 39; Cardiac RTF inh: -8; DDE Tn7 FP inh: 5

How did Cc1ccc(S(=O)(=O)N2CCCCC2)cc1C(=O)N(CCc1ccccc1)Cc1ccccc1 do in these assays?
cardiac RTF act: -7; CRFR2-BP ag: 4; DDE Tn6 FP inh: -3; CRFBP-R2 block: 67*; Cardiac RTF inh: -8; DDE Tn7 FP inh: 2

How did Cc1ccc(S(=O)(=O)/N=C2/NC(=O)/C(=C/c3cc([N+](=O)[O-])ccc3O)S2)cc1 do in these assays?
cardiac RTF act: 16; CRFR2-BP ag: 67*; DDE Tn6 FP inh: -5; CRFBP-R2 block: -137; Cardiac RTF inh: -27; DDE Tn7 FP inh: -6
